FXIa inh – human FXIa protease inhibitors, primary screen, biochemical, 1536-well. Coagulation factor XI (Homo sapiens), P03951. purified FXIa, Boc-Glu-Ala-Arg-AMC fluorogenic substrate. inhibition, % at 5 µM. 0.14% of 220,000 active. AID 798, 2007;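 active means inhibition of at least 40%; inactive means inhibition below 40%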;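 further: fluorescence of freed AMC excited at 355 nm; 0% = enzyme without compound and 100% = no enzyme blank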
FXIIa inh – human FXIIa protease inhibitors, primary screen, biochemical, 1536-well. purified FXIIa, Boc-QGR-AMC fluorogenic substrate, 2 h. inhibition, % at 5 µM. 0.3% of 220,000 active. AID 800, 2007; in the data active means inhibition above about 40%;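 further: 0% = enzyme with no compound and 100% = blank without enzyme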
m-calpain inh – inhibitors of pig calpain II, primary screen, biochemical, fluorogenic peptide substrate, 1536-well; purified calpain II, 30 min; inhibition, % at 16 µM; 0.37% of 220,000 active; AID 1236, 2008;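 active means inhibition above about 50%, limit read from the data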
Furin inh – human furin inhibitors, primary screen, biochemical, fluorescence intensity; AID 463115, 2010; purified furin, fluorogenic substrate cleavage; inhibition, % at 20 µM or 30 µM; 0.061% of 220,000 active; P09958; in the data active means inhibition above about 25%
Target sequence (P09958 108-714 limits assumed): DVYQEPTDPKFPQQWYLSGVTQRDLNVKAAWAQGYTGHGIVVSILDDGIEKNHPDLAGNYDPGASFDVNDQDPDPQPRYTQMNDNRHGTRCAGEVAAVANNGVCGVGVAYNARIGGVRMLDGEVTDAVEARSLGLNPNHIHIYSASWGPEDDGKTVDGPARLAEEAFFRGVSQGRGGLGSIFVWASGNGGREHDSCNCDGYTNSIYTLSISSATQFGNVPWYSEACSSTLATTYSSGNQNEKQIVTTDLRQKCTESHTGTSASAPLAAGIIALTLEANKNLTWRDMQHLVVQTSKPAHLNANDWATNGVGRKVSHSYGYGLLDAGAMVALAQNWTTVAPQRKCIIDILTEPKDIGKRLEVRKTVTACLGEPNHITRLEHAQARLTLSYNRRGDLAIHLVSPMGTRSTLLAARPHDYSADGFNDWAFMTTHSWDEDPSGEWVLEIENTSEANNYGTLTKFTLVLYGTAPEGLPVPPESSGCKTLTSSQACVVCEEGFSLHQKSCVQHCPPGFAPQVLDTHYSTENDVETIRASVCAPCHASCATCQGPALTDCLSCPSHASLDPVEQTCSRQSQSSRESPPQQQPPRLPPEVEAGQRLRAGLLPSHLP
Thrombin inh – human alpha-thrombin inhibitors, primary screen, counter-screen for coagulation protease inhibitor project, biochemical, 1536-well, fluorogenic AMC substrate | Prothrombin (Homo sapiens), P00734 | Boc-VPR-AMC fluorogenic substrate cleavage | inhibition, % at 5 µM | 0.26% of 220,000 active | AID 1046, 2008;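 active means inhibition at or above 40%; inactive means inhibition below 40%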;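 further: 0% = enzyme with no compound and 100% = wells without enzyme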
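System: human alpha-thrombin protein; Compound dosing: one concentration per compound, 5 µM, with 0.2% DMSO; Timing: reaction at room temperature; Technique: AMC fluorescence, 355/460 nm; Controls: enzyme without compound as high, wells lacking enzyme as low.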
KLK5 inh – human KLK5 protease inhibitors, primary screen, biochemical, 1536-well. Kallikrein-5 (Homo sapiens), Q9Y337. recombinant hK5, fluorogenic AMC substrate cleavage. inhibition, % at 5 µM. 0.59% of 210,000 active;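 active means inhibition of 40% or more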;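 further: 0% = enzyme controls without compound and 100% = no-enzyme blanks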
Numbers without * were called inactive; i = inactive; nt = not tested or not shown. Sampled rows, rich in hits. Any-hit rate of the full collection: about 1.4%.

SMILES	FXIa inh	FXIIa inh	m-calpain inh	Furin inh	Thrombin inh	KLK5 inh
COc1ccc(NC(=O)CN2CCN(c3nc(-c4cccc(OC)c4)cs3)CC2)cc1	1	11	11	-15	-7	-16
CCOc1cc(C(=O)NC)cc(OCC)c1OCC	-8	12	11	-31	22	44*
CS(=O)(=O)NCCCNc1ccc(C(F)(F)F)cc1[N+](=O)[O-]	2	8	8	-6	2	2
O=P(O)(O)COc1ccccc1P(=O)(c1ccccc1)c1ccccc1	2	11	1	-17	3	2
CC(=O)c1ccc(N2CCN(C(=O)c3cc(-c4ccc5c(c4)OCO5)nc4ccccc34)CC2)cc1	-6	-7	-147	10	0	82*
Cc1nnc(Oc2ccccc2F)c2ccccc12	6	17	61*	-19	0	-7
CCN(CC)C(=S)NC(=O)c1cc(OC)c(OC)c(OC)c1	-8	-9	-3	-28	0	-20
Cc1cccc(CN2CCN(CC(=O)N3CCCC3)C2=O)c1	43*	8	12	-17	3	-17
CC(=O)c1ccc2c(c1)Nc1ccccc1S2	-5	1	7	-21	-3	15
COc1ccc(NC(=O)C2=C(C)Nc3nc(CCCO)nn3C2c2ccc(OC)c(OC)c2)cc1 (stereo not given)	-4	-4	-13	-28	1	-20
CC(C)(C)NC(=O)NC(=O)CN1CCN(c2ccccc2)CC1	2	4	13	-14	0	1
COCCn1c(SCC(=O)Nc2sc(C)c(C)c2C#N)nnc1-c1ccc(OC)cc1	-12	-6	-6	-1	2	128*
COc1cccc(C(=O)NNC2=CC(=O)CC(C)(C)C2)c1	3	13	14	-18	-2	-8
O=C(CSc1nc2[nH]ncc2c(=O)[nH]1)N1CCCCC1	3	15	20	-11	47*	36
CCc1ccc(-c2cn(C3CCCCC3)c(=S)[nH]2)cc1	-2	7	-26	-18	2	-15
Cc1ccnc(NS(=O)(=O)c2ccc(NC(=O)CSc3nc(-c4ccccc4)cc(=O)[nH]3)cc2)n1	1	nt	-12	-26	1	2
CC(=O)n1nc(-c2ccc(C)cc2)nc1NCc1ccco1	-1	10	-7	-22	69*	6
CCOC(=O)c1ccc(CC(=O)c2ccc(O)c(O)c2O)o1	3	12	58*	-19	0	nt
COc1ccccc1NCC(=O)NNCC(=O)Nc1ccc(F)c(Cl)c1	7	13	-19	-29	-57	0
CS(=O)(=O)NCCCNc1ccc(Cl)cc1[N+](=O)[O-]	-2	18	9	-19	1	-10
COc1ccc(N/C(=N\c2nc(C)cc(C)n2)NC(=O)C(C)C)cc1OC	-5	0	-33	-11	1	0
O=C(C1CCN(c2ccc(N3CCOCC3)nn2)CC1)N1CCN(c2ccc(F)cc2)CC1	-6	-10	nt	-16	0	106*
C/C(=N\NC(=O)c1cccc(N/N=C(\C)c2cc(O)ccc2O)c1)c1cc(O)ccc1O	-5	-7	-72	-14	0	-24
Cc1ccc(N2C(=S)NC3c4ccccc4OC2(C)C3C(=O)N(C)C)cc1 (stereo not given)	0	15	-27	-28	44*	5
O=C(Nc1ccc(N2CCOCC2)cc1)C1CCN(S(=O)(=O)c2ccccc2F)CC1	7	6	-3	-15	70*	8
SMILES	FXIa inh	FXIIa inh	m-calpain inh	Furin inh	Thrombin inh	KLK5 inh
COc1ccc(CNC(=O)C2CCN(S(=O)(=O)c3ccc(-c4nn[nH]n4)cc3)CC2)cc1	-3	1	51*	-26	-9	39
CCOC(=O)c1sc2cc([N+](=O)[O-])cc(SCC(=O)OC)c2c1N	11	31	-16	-2	29	68*
COC(=O)c1ccc2c(=O)n(Cc3ccco3)c(SCC(=O)Nc3cc(C)on3)nc2c1	-6	1	5	-12	-6	-6
Cn1c(SCC(=O)c2ccccc2)nnc1-c1ccncc1	-4	-2	3	-33	5	-16
CN(Cc1cc2ccccc2[nH]c1=O)S(C)(=O)=O	-7	1	9	-2	-4	47*
CN(c1ncc(C(F)(F)F)cc1Cl)N1C(=O)c2cccc([N+](=O)[O-])c2C1=O	22	28	13	-8	30	47*
Cc1cccc(NC(=S)NC(=O)/C=C/c2ccccc2)n1	29	26	14	-4	50*	27
Cc1ccc(NC(=O)/C(=C\c2ccc([N+](=O)[O-])cc2)NC(=O)c2ccccc2)cc1	6	15	16	-10	4	-5
Cc1ccc(-n2cnc(N)c2C(=O)c2cccc([N+](=O)[O-])c2)cc1	3	2	-9	-16	-1	4
OC(COc1ccc(CN2CCCCO2)cc1)CN1CCCCC1 (stereo not given)	-3	10	-2	-11	-5	-9
COc1ccc(OC)c(Cc2nnc(CCC(=O)N3CCC(N4CCCCC4)CC3)o2)c1	30	32	-18	-3	23	44*
Cc1ccc(-c2nc(N)sc2-c2ccc(C)cc2)cc1	2	8	62*	-12	-5	0
CCc1n[n+](CC(=O)c2ccccc2)c(N)s1	-1	3	9	-23	-6	-7
COc1ccc(NC(=O)n2nc(OC(=O)c3cccs3)cc2N)cc1	18	19	3	-23	46*	7
CC1(C)CC(=O)C(C=Nc2cccnc2/N=C/C2=C(O)CC(C)(C)CC2=O)=C(O)C1	0	10	11	55*	7	-11
Cn1c(SCC(=O)c2ccccc2)nnc1-c1cccc(N)c1	15	106*	11	-2	6	60*
CCOc1ccc(OCCn2nnc3ccccc3c2=O)cc1	-3	5	-8	-7	5	-6
Cc1cc(/C(N)=N/OC(=O)c2ccc(Cl)cc2)no1	-6	8	20	-23	-2	44*
CCOC(=O)Cn1c(=NC(=O)CC)sc2c(C)cc(C)cc21	3	6	-25	-3	-12	2
